Compound activity as filed in PubChem.
In the library only some 1.7% were active in any assay of this set; here they are far more common.
SUMO1 PPI mod: SUMO1-SIM interaction modulation | inhibition, % at 20 µM | P63165 | 0.33% of 360,000 active | SUMO1 binding to a labelled peptide, TR-FRET, 1 h; in the data active = inhibition above about 37%
Target sequence (P63165 whole entry, looked up): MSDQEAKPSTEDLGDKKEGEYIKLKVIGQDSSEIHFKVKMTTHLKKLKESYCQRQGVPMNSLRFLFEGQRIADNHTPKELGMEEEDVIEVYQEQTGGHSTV
DNMT1 inh: blocks human DNA methyltransferase DNMT1 | inhibition (reported as % activation of signal), % at 10 µM | P26358 | AID 588458 | 0.83% of 360,000 active | DNMT1 molecular beacon, Hinp1I cleavage, fluorescence; in the data active = inhibition above about 50%
LMPTP inh: LMPTP (human) inhibition. P24666. recombinant LMPTP-A, OMFP fluorogenic substrate, fluorescence intensity. inhibition, % at 20 µM. 0.22% of 360,000 active. AID 651560;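 active = compounds that cut the enzyme signal by at least half of the control window in the single-dose screen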;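 note: plate controls were DMSO wells with enzyme plus substrate for no effect and substrate without enzyme for full effect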
Target sequence (P24666 whole entry, looked up): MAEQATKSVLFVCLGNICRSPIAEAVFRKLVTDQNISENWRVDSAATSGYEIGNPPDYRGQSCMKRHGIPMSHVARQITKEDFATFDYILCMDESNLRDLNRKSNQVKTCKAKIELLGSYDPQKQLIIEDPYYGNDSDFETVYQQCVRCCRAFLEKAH
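Assay system: LMPTP-A enzyme. Input: 0.625 nM LMPTP-A final. Probe or stimulus: 400 µM OMFP. Compound dosing: single 20 µM dose. Schedule: 50 min dark incubation at room temperature. Detection: fluorescence intensity of OMFP turnover product. Read-out: percent inhibition versus substrate-only and uninhibited controls. Benchmarks: no-enzyme low control, uninhibited high control.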
STEP block: blocks human striatal-enriched tyrosine phosphatase. P54829. recombinant STEP, OMFP fluorogenic substrate, fluorescence. inhibition, % at 20 µM. 0.25% of 360,000 active. AID 588621;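 active = inhibition at 20 µM, scaled per plate between control wells, above about 37%, limit read from the data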;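 note: 0% = DMSO with enzyme and substrate and 100% = substrate only without enzyme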
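Assay system: isolated STEP enzyme. Buffer or medium: pH 6.0 Bis-Tris with DTT and Tween 20. Also added: fluorogenic phosphatase substrate OMFP at 25 µM final. Dosing: 20 µM, 1% DMSO. Timing: 20 min reaction, room temperature, in the dark. Measured by: fluorescence intensity, excitation 480 nm, emission 540 nm. Evaluation: normalized % inhibition.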
Scp-1 inhibitor: inhibitors of human Scp-1 phosphatase | Q9GZU7 | Recombinant Scp1, phosphopeptide, malachite green phosphate absorbance | inhibition, % at 20 µM | 0.88% of 340,000 active | AID 493091;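 active = inhibition above about 50% at 20 µM, limit read from the data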;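 note: plate controls were DMSO wells with enzyme for no effect and wells lacking enzyme for full effect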
Target sequence (Q9GZU7 76-261 limits assumed): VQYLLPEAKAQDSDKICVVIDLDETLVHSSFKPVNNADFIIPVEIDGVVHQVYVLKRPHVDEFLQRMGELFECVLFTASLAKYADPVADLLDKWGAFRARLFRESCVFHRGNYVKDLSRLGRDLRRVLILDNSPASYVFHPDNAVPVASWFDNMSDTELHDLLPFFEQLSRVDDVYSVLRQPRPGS
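Test system – truncated SCP-1 phosphatase (76-261aa) · Reagent – Phosphorylated 17-residue peptide substrate · Incubation – 45 min room-temperature reaction, 5 min colour, 30 min stabiliser · Detection – colorimetric phosphate reagent with accelerator and stabiliser, absorbance at 630 nm · Measure – % inhibition at 20 µM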
Scp-1 conf: confirmation of human Scp-1 phosphatase inhibitors; inhibition, % at 20 µM; recombinant SCP-1 catalytic domain, phosphate release, malachite green absorbance; shares compounds with Scp-1 inhibitor; 61% of 2,500 active;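 note: plate controls were DMSO with enzyme for no effect and buffer wells lacking enzyme for full effect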
Scp-1 MG ctr: interferes with malachite green readout, flagging false Scp-1 hits | shares compounds with Scp-1 inhibitor | Colorimetric interference counterscreen, malachite green absorbance 630 nm | apparent inhibition (interference), % at 20 µM | 2,500 tested, under 10 active | AID 540313;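 note: compounds added after enzyme reaction finished so only phosphate colour detection is probed; plate controls were DMSO wells with completed Scp-1 reaction for no effect and substrate wells lacking enzyme for full effect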
Scp-1 Tm shift: validation of human Scp-1 inhibitors by thermal shift binding | AID 540329 | thermal shift relative to vanadate control, % at 40 µM | shares compounds with Scp-1 inhibitor | 25% of 1,500 active | Recombinant SCP1, Sypro Orange thermal shift Tm;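 active = substances whose mean melting-temperature shift, as a percentage of the reference inhibitor's shift, reaches about 5.3%, limit read from the data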;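 note: 0% = Tm of DMSO wells and 100% = Tm with sodium orthovanadate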
* marks the source's active call; other numbers are inactive results; · = no result given.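 Rule for the calls, unless noted: active = inhibition of at least 30% at 20 µM; inactive = the rest.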

SMILES	SUMO1 PPI mod	DNMT1 inh	LMPTP inh	STEP block	Scp-1 inhibitor	Scp-1 conf	Scp-1 MG ctr	others
Cc1ccc(-c2nnn(CC(=O)NCC3CC3)n2)o1	2	0	-1	1	-6	·	·
COc1ccc(C(C)=O)cc1Cn1c(C)c(C(=O)NCc2ccc(C(C)C)cc2)sc1=O	0	-3	2	0	·	·	·
Cc1cccc(NC(=O)c2cnc3ccccn3c2=O)c1	-28	-27	1	-4	2	·	·
O=C(CCCc1c[nH]c2ccccc12)Nc1ccc2ccccc2c1	-2	-16	1	3	59*	-11	-5
O=C1CCn2c1c(O)c1ccccc1c2=O	5	4	3	5	12	·	·
Cc1nn(CC(=O)Nc2ccc3c(c2)nc(CCN2CCCCC2)n3C)c(=O)c2ccccc12	1	6	7	3	-6	·	·
Cc1cc(C)n(-c2ccc(Oc3ccccc3)c(S(=O)(=O)O)c2)n1	1	28	4	37	65*	47*	-17	Scp-1 Tm shift=-4
COCCCNC(=S)NC1CCCCC1	2	10	-2	0	-1	·	·
COc1c(Cl)cc(C(=O)Nc2cccnc2)cc1Cl	-1	1	-1	-2	·	·	·
O=C1OC(c2ccc3c(c2)OCO3)=N/C1=C\c1ccc(C(=O)O)cc1	9	25	-1	11	88*	69*	-5	Scp-1 Tm shift=6.3*
COc1ccc(CCC(=O)N2CCN(S(=O)(=O)c3ccc(C)cc3)CC2)cc1	3	1	0	-4	4	·	·
CC(=O)c1ccc(S(=O)(=O)N2Cc3ccccc3CC2C(=O)O)cc1 (stereo unspecified)	17	37	0	8	82*	64*	-16	Scp-1 Tm shift=-1
Cc1nc(CN(C)C(=O)c2ccccc2OC2CCN(S(C)(=O)=O)CC2)cs1	-4	2	-1	-1	-4	·	·
COc1ccc(NC(=O)c2cc3c(COC(C)=O)cnc(C)c3oc2=Nc2cccc(C(=O)O)c2)c(OC)c1	12	36	19	98*	89*	64*	-14	Scp-1 Tm shift=5
Cc1cc(C)nc(/N=c2/ssnc2Cl)c1	20	-14	79*	5	-4	·	·
COc1cccc(C(CNC(=O)C2CCN(C(=O)Nc3ccccc3)CC2)N(C)C)c1 (stereo unspecified)	-1	1	-2	-1	-2	·	·
Cc1cccc(NC(=S)NC(=O)CC2CC(C)(C)OC2=O)c1 (stereo unspecified)	-1	3	-1	-1	-6	1	-3
CC(O)CO (stereo unspecified)	2	-1	0	2	12	·	·
O=C(OCC(=O)N1N=C(c2ccc(Cl)cc2)CC1c1ccco1)c1cncc(Br)c1 (stereo unspecified)	-2	16	5	3	12	·	·
CCN(CC(=O)NCc1cccs1)C(=O)COc1ccc(C(C)=O)cc1	1	3	0	-3	59*	11	5
O=C1CCN(Cc2ccccc2)S(=O)(=O)c2ccc(F)cc21	1	20	-1	-3	52*	2	-17
CCOc1ccc(S(=O)(=O)NCc2ccccc2Cl)cc1C(N)=O	2	-3	-1	-4	0	-21	-19
COc1ccc(CC(=O)OCC(=O)Nc2ccc3[nH]c(=O)[nH]c3c2)cc1	15	1	-1	2	-4	·	·
Cn1nnnc1Sc1ncnc2scc(-c3ccc(-c4ccccc4)cc3)c12	-58	17	1	1	-14	·	·
CC(C)CC1Nc2ccc(C(=O)NCc3ccc4c(c3)OCO4)cc2NC1=O (stereo unspecified)	-5	-1	1	0	-10	-5	-2
SMILES	SUMO1 PPI mod	DNMT1 inh	LMPTP inh	STEP block	Scp-1 inhibitor	Scp-1 conf	Scp-1 MG ctr	others
Cc1cc(C(=O)CCC(=O)N(C)CC(=O)Nc2ccc(OC(F)(F)F)cc2)c(C)s1	-1	-1	1	1	-6	·	·
COc1cccc(NC(=O)CCC2CCN(C(=O)c3ccc(C(C)=O)s3)CC2)c1	1	2	1	-2	-7	·	·
CCOCc1cnc(C)nc1NCC(=O)c1c(C)n(C)c2ccc(OC)cc12	1	1	0	-4	51*	1	-6
CCN(CC(=O)NC(C)(C)C)Cc1cc(=O)n2c(-c3ccccc3)csc2n1	2	4	3	0	2	·	·
Cc1sc2ncn(CC(=O)N3CCC(C(N)=O)CC3)c(=O)c2c1S(=O)(=O)N1CCOCC1	8	-1	-1	-1	-6	·	·
COc1ccccc1CNC(=O)C(=O)NCC1CCCN1S(=O)(=O)c1cc(C)ccc1C (stereo unspecified)	-2	4	1	-3	·	·	·
O=C(NCC1CCCO1)c1ccc([N+](=O)[O-])o1 (stereo unspecified)	-42	0	-1	0	63*	-26	-18
Cc1ccc(CNC(=O)CCS(=O)(=O)c2ccc3c(c2)oc(=O)n3C)cc1	-7	1	-1	1	-4	·	·
Cc1cc(CSc2ccccc2)ccc1NC(=O)c1cccc([N+](=O)[O-])c1	-1	9	-1	-2	54*	-12	-16
N/C(=N\OC(=O)CCCc1ccccc1)c1ccccc1	7	3	2	-2	-6	·	·
Cc1nnc(SCC(=O)Nc2sccc2C#N)s1	16	27	35	3	60*	40*	-11	Scp-1 Tm shift=2
O=S(c1cc(Cl)cc(Cl)c1O)c1cc(Cl)cc(Cl)c1O	43*	·	2	·	·	·	·
COc1ccc(-c2ccc(-c3noc(-c4ccco4)n3)c(OC)n2)cc1	3	0	1	-1	-4	·	·
O=C1CC(NS(=O)(=O)c2cccnc2)CN1c1ccc(F)cc1 (stereo unspecified)	2	1	0	0	4	·	·
O=c1[nH]c(=O)n(C2OC(CO)C(O)C2O)c2c1CCCC2 (stereo unspecified)	4	-3	-1	-2	·	·	·
COc1ccccc1NC(=O)C(=N\O)/C(C)=N/O	7	41	5	25	75*	30*	-15	Scp-1 Tm shift=-2
O=C(CNC(=O)c1cccc(OC(F)F)c1)OCC(=O)c1ccccc1	1	-2	-2	-2	-1	·	·
